Measurements collected from several papers.
Target: Serine/threonine-protein kinase NLK (NLK, Homo sapiens, UniProt Q9UBE8)
One construct used (Q9UBE8 1-527): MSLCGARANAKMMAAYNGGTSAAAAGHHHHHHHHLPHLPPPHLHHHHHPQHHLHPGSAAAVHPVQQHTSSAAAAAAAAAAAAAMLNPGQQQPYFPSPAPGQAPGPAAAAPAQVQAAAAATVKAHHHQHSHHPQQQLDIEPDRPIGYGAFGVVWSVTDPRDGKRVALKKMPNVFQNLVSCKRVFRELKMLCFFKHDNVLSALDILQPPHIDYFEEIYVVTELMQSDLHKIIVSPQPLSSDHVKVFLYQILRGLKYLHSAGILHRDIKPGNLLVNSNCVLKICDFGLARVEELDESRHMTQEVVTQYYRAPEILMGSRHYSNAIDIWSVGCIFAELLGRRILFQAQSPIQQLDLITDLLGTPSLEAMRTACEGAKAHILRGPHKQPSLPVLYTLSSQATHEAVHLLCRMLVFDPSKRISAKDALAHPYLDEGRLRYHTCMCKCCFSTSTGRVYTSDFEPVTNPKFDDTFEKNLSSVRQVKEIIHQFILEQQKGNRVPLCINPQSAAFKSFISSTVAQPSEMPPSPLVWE

| Structure (SMILES) | read-out | mode | technique | concentration | measurement | result |
| --- | --- | --- | --- | --- | --- | --- |
| Cc1nn(C)cc1-c1nc2c(N3CCN(Cc4ccc(Cl)cc4)CC3)c(Cl)cnc2[nH]1 | binding |  | competition with immobilised ligand | 1 µM | remaining binding | 72% |
| Cn1cc(-c2cc(F)cc(N3CCn4c(cc5c4CCCC5)C3=O)c2CO)cc(Nc2ccc(N3CCN(C4COC4)CC3)cn2)c1=O | enzyme activity | inhibitor |  | 0.1 µM | inhibition | -4% |
| Nc1ncc(-c2nc(N3CCOCC3)nc(N3CCOCC3)n2)c(C(F)F)n1 | binding |  | competition with immobilised ligand | 10 µM | remaining binding | 88% |
| COc1ncccc1-c1cnn2ccc(N3CCN(C(=O)OC(C)C)CC3)nc12 | binding |  | competition with immobilised ligand | 1 µM | remaining binding | 100% |
| N#CC1(c2ccccn2)CCN(Cc2cc(C(=O)O)c(=O)n3ccccc23)CC1 | cell-free assay |  | competition with immobilised ligand | 1 µM | remaining binding | 100% |
| Cn1cc(-c2cccc(N3CCc4c(sc5c4CC(C)(C)C5)C3=O)c2CO)cc(Nc2ccncn2)c1=O | enzyme activity | inhibitor |  | 1 µM | inhibition | -10% |
| Cn1cncc1[C@@](O)(COc1ccc(C#N)cc1-c1ccc(OC(F)(F)F)cc1)c1ccc(C#N)cc1 | cell-free assay |  | competition with immobilised ligand | 1 µM | remaining binding | 100% |
| O=c1[nH]c2ccccc2n1C1CCN(Cc2ccc(-c3[nH]c4cc5ncnc5cc4nc3-c3ccccc3)cc2)CC1 | cell-free assay |  |  | 0.5 µM | remaining signal | 104% |
| COc1cc(Nc2ncc(F)c(Nc3ccc4c(n3)NC(=O)C(C)(C)O4)n2)cc(OC)c1OC | binding |  |  | 10 µM | inhibition | 0% |
